Source: PMC8200842 (The Journal of General Physiology, 2021)
Several values for one entry are separate records, joined by “and”; a condition that tells them apart may be missing. Equal values may be shown once. Read-outs that look alike come from different tables or passages of the source. Marks after values point to notes of the source that are not given here.

Key:
Type in all cases: binding
WT MelBSt = WT MelBSt (Salmonella typhimurium, UniProt P30878); test: Thermal denaturation by CD spectroscopy; settings: for 10% unfolding / 50% unfolding (Tm) / 90% unfolding: WT MelBSt 10 µM, component at 50 mM in CD buffer, ellipticity at 210 nm; for denaturation completed faster than in the absence of salt / ΔTm: WT MelBSt; for denaturation completed faster than in the absence of salt: above 60°C, nonspecific salt effect; for ΔTm: difference in Tm compared with apo
How it was run: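 Samples sat in a 1-mm cuvette. Ellipticity at 210 nm was recorded from 25–80°C at 1°C intervals, ramping 1°C/min, and expressed as percent unfolded. Tm is the half-maximal ellipticity decrease by curve fitting. Data are SEM; unpaired t test, P<0.05.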

D55C MelBSt mutant = D55C MelBSt mutant (Salmonella typhimurium, UniProt P30878, D55C); test: Thermal denaturation by CD spectroscopy; settings: D55C MelBSt 10 µM, component at 50 mM in CD buffer, ellipticity at 210 nm
MelBSt = MelBSt (Salmonella typhimurium, UniProt P30878); settings: for ΔΔH: from 15°C to 30°C
[1] = MelBSt with 100 mM NaCl (MelBSt/Na^+ binary complex), 15°C
[2] = MelBSt with 100 mM NaCl (MelBSt/Na^+ binary complex), 20°C
[3] = MelBSt with 100 mM NaCl (MelBSt/Na^+ binary complex), 25°C
[4] = MelBSt with 100 mM NaCl (MelBSt/Na^+ binary complex), 30°C
[5] = MelBSt with 100 mM NaCl (MelBSt/Na^+ binary complex), 35°C
[6] = apo MelBSt, range over 15°C, 20°C, 25°C and 30°C
[7] = binding to MelBSt/Na^+ binary complex
[8] = MelBSt with 50 mM melibiose (MelBSt/Mel binary complex), 15°C
[9] = MelBSt with 50 mM melibiose (MelBSt/Mel binary complex), 20°C
[10] = MelBSt with 50 mM melibiose (MelBSt/Mel binary complex), 25°C
[11] = MelBSt with 50 mM melibiose (MelBSt/Mel binary complex), 30°C
[12] = binding to MelBSt/Mel binary complex

[K+] [K^+]
10% unfolding (WT MelBSt): 46.06 ± 0.02 °C | 50% unfolding (Tm) (WT MelBSt): 53.34 ± 0.04 °C | 90% unfolding (WT MelBSt): 59.94 ± 0.69 °C | denaturation completed faster than in the absence of salt (WT MelBSt): 4–5 °C | ΔTm (WT MelBSt): 0.05 ^d (>0.05 ^e) °C | 10% unfolding (D55C MelBSt mutant): 46.51 ± 0.71 °C | 50% unfolding (Tm) (D55C MelBSt mutant): 56.15 ± 0.16 °C | 90% unfolding (D55C MelBSt mutant): 65.07 ± 0.06 °C

OC[C@H]1O[C@H](OCC2O[C@@H](O)[C@H](O)[C@@H](O)[C@@H]2O)[C@H](O)[C@@H](O)[C@H]1O (stereo partly shown) [Mel, melibiose]
10% unfolding (WT MelBSt): 45.95 ± 0.47 °C | 50% unfolding (Tm) (WT MelBSt): 54.07 ± 0.07 °C | 90% unfolding (WT MelBSt): 64.24 ± 0.42 °C | ΔTm (WT MelBSt): 0.78 (<0.05) °C | 50% unfolding (Tm) (D55C MelBSt mutant): >80 °C | Entropy change (−TΔS) (MelBSt; [1]): -2.3 ± 0.16 kcal/mol | Free energy change (ΔG) (MelBSt; [1]): -3.927 ± 0.0072 kcal/mol | Kd (MelBSt; [1]): 1050 ± 10 µM | ΔH (MelBSt; [1]): -1.54 ± 0.103 kcal/mol | Entropy change (−TΔS) (MelBSt; [2]): -1.76 ± 0.237 kcal/mol | Free energy change (ΔG) (MelBSt; [2]): -4.085 ± 0.0956 kcal/mol | Kd (MelBSt; [2]): 950 ± 130 µM | ΔH (MelBSt; [2]): -2.32 ± 0.141 kcal/mol | Entropy change (−TΔS) (MelBSt; [3]): -1.14 ± 0.0621 kcal/mol | Free energy change (ΔG) (MelBSt; [3]): -3.994 ± 0.0072 kcal/mol | Kd (MelBSt; [3]): 1180 ± 10 µM | ΔH (MelBSt; [3]): -2.861 ± 0.055 kcal/mol | Entropy change (−TΔS) (MelBSt; [4]): -0.712 ± 0.0741 kcal/mol | Free energy change (ΔG) (MelBSt; [4]): -3.956 ± 0.017 kcal/mol | Kd (MelBSt; [4]): 1410 ± 40 µM | ΔH (MelBSt; [4]): -3.243 ± 0.0574 kcal/mol | Entropy change (−TΔS) (MelBSt; [5]): -0.261 ± 0.055 kcal/mol | Free energy change (ΔG) (MelBSt; [5]): -3.879 ± 0.0478 kcal/mol | Kd (MelBSt; [5]): 1780 ± 140 µM | ΔH (MelBSt; [5]): -3.623 ± 0.105 kcal/mol | Entropy change (−TΔS) (MelBSt; apo MelBSt (main buffer), 15°C): 3.499 ± 1.03 kcal/mol | Free energy change (ΔG) (MelBSt; apo MelBSt (main buffer), 15°C): -2.694 ± 0.0645 kcal/mol | Kd (MelBSt; apo MelBSt (main buffer), 15°C): 9150 ± 1060 µM | ΔH (MelBSt; apo MelBSt (main buffer), 15°C): -6.193 ± 1.09 kcal/mol | ΔH (MelBSt; apo MelBSt (main buffer), 15°C, listed as melibiose): -6.193 kcal/mol | Entropy change (−TΔS) (MelBSt; apo MelBSt (main buffer), 20°C): 2.849 ± 1.19 kcal/mol | Free energy change (ΔG) (MelBSt; apo MelBSt (main buffer), 20°C): -2.71 ± 0.0621 kcal/mol | Kd (MelBSt; apo MelBSt (main buffer), 20°C): 9590 ± 1010 µM | ΔH (MelBSt; apo MelBSt (main buffer), 20°C): -5.559 ± 1.25 kcal/mol | Entropy change (−TΔS) (MelBSt; apo MelBSt (main buffer), 25°C): 2 ± 1.6 kcal/mol | Free energy change (ΔG) (MelBSt; apo MelBSt (main buffer), 25°C): -2.698 ± 0.139 kcal/mol | Kd (MelBSt; apo MelBSt (main buffer), 25°C): 10800 ± 2490 µM | ΔH (MelBSt; apo MelBSt (main buffer), 25°C): -4.694 ± 1.47 kcal/mol | Entropy change (−TΔS) (MelBSt; apo MelBSt (main buffer), 30°C): 1.34 ± 1.35 kcal/mol | Free energy change (ΔG) (MelBSt; apo MelBSt (main buffer), 30°C): -2.584 ± 0.0526 kcal/mol | Kd (MelBSt; apo MelBSt (main buffer), 30°C): 13800 ± 1180 µM | ΔH (MelBSt; apo MelBSt (main buffer), 30°C): -3.92 ± 1.3 kcal/mol | ΔH (MelBSt; apo MelBSt (main buffer), 30°C, listed as melibiose): -3.92 kcal/mol | ΔΔH (MelBSt; apo MelBSt): ~2.39 kcal/mol | Kd (MelBSt; [6]): 9000 to 13000 µM | binding free energy ΔG (MelBSt; [6]): -2.694 to -2.584 kcal/mol | −ΔSConf (MelBSt; [7]): 59.86 J/mol·K | −ΔSMix (MelBSt; [7]): 33.00 J/mol·K | −ΔSSolv (MelBSt; [7]): −108.78 J/mol·K | −ΔSSum at °25 C (MelBSt; [7]): −15.92 J/mol·K | −ΔSConf (MelBSt; binding to apo MelBSt): −169.20 J/mol·K | −ΔSMix (MelBSt; binding to apo MelBSt): 33.00 J/mol·K | −ΔSSolv (MelBSt; binding to apo MelBSt): 164.61 J/mol·K | −ΔSSum at °25 C (MelBSt; binding to apo MelBSt): 28.41 J/mol·K | ΔCp (MelBSt; binding to apo MelBSt, slope of ΔH versus temperature 15-30°C): 643.01 ± 26.92 J/mol·K

[Na+] [Na^+]
10% unfolding (WT MelBSt): 49.07 ± 0.28 °C | 50% unfolding (Tm) (WT MelBSt): 54.83 ± 0.03 °C | 90% unfolding (WT MelBSt): 60.06 ± 0.29 °C | denaturation completed faster than in the absence of salt (WT MelBSt): 4–5 °C | ΔTm (WT MelBSt): 1.54 (<0.05) °C | 10% unfolding (D55C MelBSt mutant): 46.35 ± 0.25 °C | 50% unfolding (Tm) (D55C MelBSt mutant): 56.75 ± 0.25 °C | 90% unfolding (D55C MelBSt mutant): 66.51 ± 0.31 °C | Entropy change (−TΔS) (MelBSt; [8]): -3.009 ± 0.0621 kcal/mol | Free energy change (ΔG) (MelBSt; [8]): -5.566 ± 0.0478 kcal/mol | Kd (MelBSt; [8]): 60 ± 10 µM | ΔH (MelBSt; [8]): -2.557 ± 0.014 kcal/mol | Entropy change (−TΔS) (MelBSt; [9]): -1.94 ± 0.0072 kcal/mol | Free energy change (ΔG) (MelBSt; [9]): -5.554 ± 0.0406 kcal/mol | Kd (MelBSt; [9]): 70 ± 10 µM | ΔH (MelBSt; [9]): -3.619 ± 0.0359 kcal/mol | Entropy change (−TΔS) (MelBSt; [10]): -0.913 ± 0.0072 kcal/mol | Free energy change (ΔG) (MelBSt; [10]): -5.39 ± 0.196 kcal/mol | Kd (MelBSt; [10]): 120 ± 40 µM | ΔH (MelBSt; [10]): -4.479 ± 0.191 kcal/mol | Free energy change (ΔG) (MelBSt; [11]): -5.485 ± 0.177 kcal/mol | Kd (MelBSt; [11]): 120 ± 30 µM | ΔH (MelBSt; [11]): -5.299 ± 0.124 kcal/mol | difference in apo MelBSt binding affinities between Na^+ and melibiose (MelBSt; apo MelBSt): at least 20 fold | Entropy change (−TΔS) (MelBSt; apo MelBSt (main buffer), 15°C): 4.197 ± 0.311 kcal/mol | Free energy change (ΔG) (MelBSt; apo MelBSt (main buffer), 15°C): -4.345 ± 0.0932 kcal/mol | Kd (MelBSt; apo MelBSt (main buffer), 15°C): 510 ± 80 µM | ΔH (MelBSt; apo MelBSt (main buffer), 15°C): -8.544 kcal/mol and -8.544 ± 0.215 kcal/mol | Entropy change (−TΔS) (MelBSt; apo MelBSt (main buffer), 20°C): 2.404 ± 0.0048 kcal/mol | Free energy change (ΔG) (MelBSt; apo MelBSt (main buffer), 20°C): -4.333 ± 0.117 kcal/mol | Kd (MelBSt; apo MelBSt (main buffer), 20°C): 600 ± 100 µM | ΔH (MelBSt; apo MelBSt (main buffer), 20°C): -6.74 ± 0.103 kcal/mol | Entropy change (−TΔS) (MelBSt; apo MelBSt (main buffer), 25°C): 0.872 ± 0.0741 kcal/mol | Free energy change (ΔG) (MelBSt; apo MelBSt (main buffer), 25°C): -4.412 ± 0.1 kcal/mol | Kd (MelBSt; apo MelBSt (main buffer), 25°C): 590 ± 120 µM | ΔH (MelBSt; apo MelBSt (main buffer), 25°C): -5.284 ± 0.191 kcal/mol | Entropy change (−TΔS) (MelBSt; apo MelBSt (main buffer), 30°C): -0.473 ± 0.387 kcal/mol | Free energy change (ΔG) (MelBSt; apo MelBSt (main buffer), 30°C): -4.302 ± 0.0526 kcal/mol | Kd (MelBSt; apo MelBSt (main buffer), 30°C): 790 ± 70 µM | ΔH (MelBSt; apo MelBSt (main buffer), 30°C): -3.829 kcal/mol and -3.829 ± 0.335 kcal/mol | ΔΔH (MelBSt; apo MelBSt): ~4.78 kcal/mol | −ΔSConf (MelBSt; [12]): 148.74 J/mol·K | −ΔSMix (MelBSt; [12]): 33.00 J/mol·K | −ΔSSolv (MelBSt; [12]): −194.56 J/mol·K | −ΔSSum at °25 C (MelBSt; [12]): −12.82 J/mol·K | −ΔSConf (MelBSt; binding to apo MelBSt): −354.89 J/mol·K | −ΔSMix (MelBSt; binding to apo MelBSt): 33.00 J/mol·K | −ΔSSolv (MelBSt; binding to apo MelBSt): 334.13 J/mol·K | −ΔSSum at °25 C (MelBSt; binding to apo MelBSt): 12.24 J/mol·K
